Experiments:
[1] = Acute toxicity in po dosed rat assessed as mortality after 24 hrs; assay type: organism-based; details: in vivo, read-out: ALD50
How it was run: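 Male rats, 180-200 g, groups of five, fasted 24 h before dosing. Compounds given orally at graded doses of 0.1-0.3 g/kg body weight. Mortality at each dose level recorded after 24 h to estimate approximate acute lethal dose (ALD50).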

[2] = system: Rattus norvegicus; test: Analgesic activity in albino rat assessed as increase in tail withdrawal latency at 20 mg/kg, po after 1 hr relative to control; assay type: functional
How it was run: (§1)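 Male albino rats, 120-150 g, five per group, free access to food and water. Compounds given orally at 20 mg/kg; control group kept, diclofenac Na reference at 20 mg/kg po. Tail withdrawal after immersion in 55 °C water. Reaction time read at 1, 2 and 4 h. Reported as mean ± S.E. and as % increase over basal values. ANOVA with Student-Newman-Keuls, P < 0.05.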

[3] = system: Rattus norvegicus; test: Analgesic activity in albino rat assessed as increase in tail withdrawal latency at 20 mg/kg, po after 2 hrs relative to control; assay type: functional; how it was run: as §1
[4] = system: Rattus norvegicus; test: Antiinflammatory activity in albino rat assessed as inhibition of formalin-induced paw edema at 20 mg/kg, po administered 1 hr prior to formalin challenge measured after 1 hr by plethysmometric analysis relative to control; assay type: functional
How it was run: (§2)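 Male albino rats, 180-200 g, five per group. Test compounds given orally at 20 mg/kg; diclofenac Na reference at 20 mg/kg po. After 1 h, 2% formalin (0.1 ml) injected subplantar into left hind paw under light ether anaesthesia. Paw volume read by water plethysmometer at 0, 1, 2 and 4 h. % inhibition of edema increase (Vt−Vo) calculated versus control; mean ± S.E.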

[5] = system: Rattus norvegicus; test: Antiinflammatory activity in albino rat assessed as inhibition of formalin-induced paw edema at 20 mg/kg, po qd administered 7 days measured on day 1 post formalin challenge by plethysmometric analysis relative to control; assay type: functional
How it was run: (§3)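 Sub-acute model in rats. Compounds given orally at 20 mg/kg daily for 7 consecutive days. 2% formalin (0.1 ml) injected subplantar into left hind paw under light ether anaesthesia 1 h after the day-1 dose, with a second injection on day 3. Paw volume measured plethysmographically on days 1 and 8. Inhibition calculated versus control.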

[6] = system: Rattus norvegicus; test: Antiinflammatory activity in albino rat assessed as inhibition of formalin-induced paw edema at 20 mg/kg, po qd administered 7 days measured on day 8 post formalin challenge by plethysmometric analysis relative to control; assay type: functional; how it was run: as §3
[7] = system: Rattus norvegicus; test: Antiinflammatory activity in albino rat assessed as inhibition of formalin-induced paw edema at 20 mg/kg, po administered 1 hr prior to formalin challenge measured after 4 hrs by plethysmometric analysis relative to control; assay type: functional; how it was run: as §2
[8] = system: Rattus norvegicus; test: Antiinflammatory activity in albino rat assessed as inhibition of formalin-induced paw edema at 20 mg/kg, po administered 1 hr prior to formalin challenge measured after 2 hrs by plethysmometric analysis relative to control; assay type: functional; how it was run: as §2
[9] = system: Rattus norvegicus; test: Analgesic activity in albino rat assessed as increase in tail withdrawal latency at 20 mg/kg, po after 4 hrs relative to control; assay type: functional; how it was run: as §1
[10] = system: Rattus norvegicus; test: Antiinflammatory activity in po dosed albino rat assessed as inhibition of formalin-induced paw edema administered 1 hr prior to formalin challenge measured after 2 hrs by plethysmometric analysis; assay type: functional
How it was run: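 Male albino rats, 180-200 g, groups of five, dosed orally at 5, 10, 20, 40 and 50 mg/kg. After 1 h, 2% formalin (0.1 ml) injected subplantar into left hind paw. Paw edema inhibition measured plethysmometrically 2 h after formalin injection. ED50 derived from these doses.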

[11] = system: Rattus norvegicus; test: Ulcerogenic activity in albino rat assessed as appearance of hyperemia at 300 mg/kg, po bid administered for 3 days measured after 6 hrs post last dose relative to control; assay type: toxicity, organism-based; set-up: dose 300 mg/kg, route oral; details: in vivo
How it was run: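 Rats received 300 mg/kg per day orally as two equal doses at 0 and 12 h for three successive days, with water ad libitum. Controls received 1% gum acacia orally. Animals were killed with diethyl ether 6 h after the last dose. Stomachs were removed and inspected grossly for hyperemia and ulceration. Diclofenac Na served as reference.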

SMILES | LD50 at 24 h [1] [mg/kg] | Activity [2] [%] | Activity [3] [%] | inhibition in vivo at 20 mg/kg [4] [%] | inhibition in vivo at 20 mg/kg [5] [%] | inhibition in vivo at 20 mg/kg [6] [%] | inhibition in vivo at 20 mg/kg [7] [%] | inhibition in vivo at 20 mg/kg [8] [%] | Activity [9] [%] | ED50 [10] [mg/kg] | Activity [11]
Cc1nn2c(=O)c3c(C)c(C)sc3nc2[nH]1 | > 300 | 30 | 40 | 38 | 44 | 31 | 52 | 43 | 54 | 23.4 | Non-toxic
Cc1sc2nc3[nH]c(CC(=O)Nc4ccc(Cl)cc4)nn3c(=O)c2c1C |  | 28 | 32 | 33 | 36 | 38 | 29 | 28 | 40 |  | 
COc1ccc(NC(=O)Cc2nn3c(=O)c4c(C)c(C)sc4nc3[nH]2)cc1 | > 300 | 14 | 35 | 47 | 41 | 38 | 43 | 40 | 42 | 18.4 | Non-toxic
Cc1ccc(-c2cnc3nc4sc(C)c(C)c4c(=O)n3n2)cc1 |  | 13 | 25 | 21 | 25 | 22 | 27 | 28 | 29 |  | 
Cc1sc2nc3[nH]c(Nc4ccc(Cl)cc4)nn3c(=O)c2c1C |  | 26 | 40 | 9 | 36 | 24 | 11 | 6 | 54 |  | 
O=C([O-])Cc1ccccc1Nc1c(Cl)cccc1Cl.[Na+] [DICLOFENAC SODIUM] |  | 30 |  | 38 | 44 | 40 | 52 |  | 56 | 25.1 | 20%
Cc1ccc(Nc2nn3c(=O)c4c(C)c(C)sc4nc3[nH]2)cc1 |  | 23 | 31 | 21 | 33 | 24 | 18 | 5 | 44 |  | 
Cc1sc2nc3ncc(-c4ccc(Br)cc4)nn3c(=O)c2c1C |  | 13 | 24 | 13 | 33 | 25 | 27 | 5 | 28 |  | 
CCOC(=O)Cc1nn2c(=O)c3c(C)c(C)sc3nc2[nH]1 | > 300 | 19 | 47 | 47 | 47 | 40 | 56 | 53 | 62 | 28.1 | 20%
Cc1sc2nc3[nH]c(CC(=O)Nc4ccccc4)nn3c(=O)c2c1C | > 300 | 21 | 36 | 42 | 50 | 37 | 40 | 37 | 51 | 26.1 | 20%
Cc1sc2nc3ncc(-c4ccc(Cl)cc4)nn3c(=O)c2c1C |  | 6 | 11 | 14 | 36 | 18 | 20 | 12 | 23 |  | 
Cc1sc2nc3[nH]c(Nc4ccccc4)nn3c(=O)c2c1C |  | 5 | 17 | 9 | 36 | 20 | 25 | 12 | 26 |  | 
Cc1sc2nc3ncc(-c4ccccc4)nn3c(=O)c2c1C |  | 17 | 34 | 14 | 38 | 38 | 34 | 28 | 50 |  | 
Cc1sc2nc3[nH]c(=S)[nH]n3c(=O)c2c1C | > 300 | 27 | 35 | 42 | 47 | 40 | 27 | 43 | 39 | 27.5 | 20%
Cc1sc2nc3[nH]c(CC#N)nn3c(=O)c2c1C | > 300 | 41 | 53 | 42 | 47 | 38 | 36 | 25 | 64 | 29 | 20%
